# S1P1 ag pot: S1P1 (human) agonism or agonism potentiation. P21453. S1P1 CRE-bla cells, forskolin, beta-lactamase FRET, potentiator mode; S1P1 agonist co-added at EC20, 2 nM; 100% = saturating reference agonist, 0% = basal. activation, % at 9.5 µM. 0.57% of 56,000 active. AID 449;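 active means activation above a cutoff set at the mean activation of all tested compounds plus 3 SD, cut at about 54% in these data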;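 further: forskolin at 4 µM as EC80 and the EC20 agonist is SEW2871; 100% = SEW2871 at its EC100 plus forskolin at EC80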
# HTR1E agonist: agonists of human 5-HT1E serotonin receptor; CHO 5-HT1E Ga15 NFAT-bla reporter, FRET; 0% DMSO wells, 100% control agonist wells; activation, % at 6 µM; 0.69% of 65,000 active; AID 574;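 active means activation above a set limit, the screen-wide mean activation plus 3 SD, cut at about 8.5% in these data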;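 further: 100% = positive control agonist at 1 µM giving full maximal response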
# Target sequence (P28566 whole entry, looked up): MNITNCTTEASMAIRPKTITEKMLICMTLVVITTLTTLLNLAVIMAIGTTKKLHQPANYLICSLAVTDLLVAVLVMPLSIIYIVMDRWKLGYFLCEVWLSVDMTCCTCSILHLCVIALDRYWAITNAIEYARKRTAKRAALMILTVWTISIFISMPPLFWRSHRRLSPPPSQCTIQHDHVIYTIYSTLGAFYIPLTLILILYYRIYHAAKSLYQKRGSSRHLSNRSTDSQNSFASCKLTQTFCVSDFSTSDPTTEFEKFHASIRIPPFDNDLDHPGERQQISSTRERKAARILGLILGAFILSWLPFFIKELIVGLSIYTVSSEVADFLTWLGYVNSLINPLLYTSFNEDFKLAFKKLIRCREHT
# 5HT1a antag: blocks the human serotonin 5-HT1a receptor; P08908; CHO 5-HT1a Ga15 NFAT-bla reporter, antagonist mode; inhibition, % at 10 µM; 0.68% of 62,000 active; AID 612;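 active means inhibition above the mean of all tested compounds plus 3 SD, cut at about 43% in these data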;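 further: receptor stimulated by 5-CT agonist at 100 nM near EC80; beta-lactamase reporter measured by ratiometric fluorescence of a cleavable substrate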
# 5HT1a ag: agonists of human 5-HT1a serotonin receptor; 0.56% of 65,000 active; activation, % at 10 µM; AID 567; CHO 5-HT1a Ga15 NFAT-bla reporter, FRET ratio; 0% basal, 100% maximal reference agonist;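 active means activation above the screen-wide mean activation plus 3 SD, cut at about 19% in these data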;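 further: 0% = DMSO wells and 100% = 5-CT at EC100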
# S1P3 ag: activates the human S1P3 receptor; S1P3 NFAT-BLA reporter cells, agonism, FRET ratio; relative to 1 µM S1P, basal subtracted; activation, % at 4.5 µM; 0.1% of 60,000 active;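 active means activation above the screen-wide mean plus 3 SD, cut at about 4.5% in these data, passing the limit was not always enough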
#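 Benchmarks: high control 1 µM S1P / System: stable CHO line with human S1P3, Gα16, NFAT-BLA reporter / Dosing: single compound concentration, 4.5 µM final / Timing: 4 h compound at 37 °C, 2 h substrate at RT / Measured by: FRET β-lactamase substrate fluorescence, excitation 405 nm, 460/535 nm emission ratio, background-subtracted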
# 5HT1E antag: antagonists of human 5-HT1E serotonin receptor. P28566. inhibition, % at 6 µM. CHO 5-HT1E Ga15 NFAT-bla reporter, FRET, antagonist. 0.99% of 65,000 active;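 active means inhibition above a set limit, the mean inhibition across every tested compound plus 3 SD, cut at about 29% in these data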;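 further: signal is the 460 over 535 nm emission ratio of beta-lactamase substrate; 0% = agonist plus DMSO wells and 100% = wells without agonist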
# * hit, by the source's call; . = not tested or not shown. Most compounds without a hit are left out; they make up all but 3% or so of the library.
SMILES,S1P1 ag pot,HTR1E agonist,5HT1a antag,5HT1a ag,S1P3 ag,5HT1E antag
Cc1cccc(NC(=O)CCNS(=O)(=O)c2cccc3nsnc23)c1,.,38*,-5,0,.,-6
COc1ccc(CC(=O)Nc2ccc(-c3noc(-c4cccc(OC)c4)n3)cc2)cc1,-2,0,-6,0,0,-2
CCCOC(=O)c1ccc(Oc2cn[nH]c2-c2ccc(OC)cc2O)cc1,36,-1,46*,0,-1,26
COc1cc(S(=O)(=O)N(C)C)ccc1F,2,1,3,2,0,-12
COc1cc2c(cc1OC)C1Cc3ccc(OC)c(OC)c3CN1CC2 (centres undefined),2,8,51*,-1,-1,2
CC1=C(C(=O)OCc2ccccc2)C(c2ccc(N3CCOCC3)cc2)NC(=O)N1 (centres undefined),-26,0,-5,0,0,8
CN1CCN(c2nc(-c3cccnc3)nc3ccccc23)CC1,-51,42*,10,1,-1,-3
CCOC(=O)CS(=O)(=O)c1nc(-c2ccccc2)cc(C(F)(F)F)n1,2,5,105*,-7,-1,108*
CCc1ccc(C(=O)NCc2cccs2)s1,-18,-1,8,-4,1,-2
Cc1nnc(SCC(=O)N2CCN(S(=O)(=O)c3ccc(Cl)cc3)CC2)n(N)c1=O,-20,24*,-9,-1,0,2
CCCN(C(=O)c1cccs1)c1nnc(-c2ccncc2)s1,101*,1,9,-1,-1,20
CCNC(=O)/N=C1/NC(=O)C(C(C)C)O1 (centres undefined),15,1,0,-1,0,2
Cc1cc(/C=N/n2cnnc2)c(C)n1-c1cc(Cl)ccc1Cl,-6,-1,52*,-5,-1,40*
O=C(CSc1nc(-c2cccs2)cc(C(F)(F)F)n1)NCc1ccco1,-1,0,4,-3,-1,4
COc1ccccc1N1CCN(CC(O)COc2cccc3ccccc23)CC1 (centres undefined),6,0,.,1,-5,28
Cn1c(SCC(=O)OCC(=O)c2ccccc2)nnc1-c1cccs1,.,0,1,-1,0,1
O=C(C1CCC1)N1CCc2cc(S(=O)(=O)Nc3ccc4c(c3)OCCO4)ccc21,115*,0,9,-4,-1,9
CCOC(=O)N1CCC(NC(=O)C2CCN(S(=O)(=O)c3c(C)noc3C)CC2)CC1,.,-1,-6,-4,.,9
c1ccc(-c2oc3ncnc(NCCCn4ccnc4)c3c2-c2ccccc2)cc1,-14,-1,63*,3,-1,29*
Cc1ccc(-c2csc(N3CCC(NS(=O)(=O)c4ccc5c(c4)OCCO5)CC3)n2)cc1,107*,6,19,3,-1,-1
Cc1cccc(NC(=O)Nc2cccc(C#N)c2)n1,-31,0,27,0,-1,-6
Cc1cc(NC(=O)C2CCCC2)nc2c1c(=O)oc1ccccc12,.,-1,-20,4,.,-2
N#CC1(C#N)C2=C(CCCC2)NC(c2ccccc2)C1(C#N)C#N (centres undefined),12,0,14,-1,-1,-2
Cc1cc(NC(=O)CSc2nc3ccccc3c(=O)n2C2CCCC2)no1,.,1,58*,0,0,65*
OC(COc1ccc2c(c1)CCC2)CN1CCN(c2ccccc2F)CC1 (centres undefined),-9,1,44*,1,0,-7
SMILES,S1P1 ag pot,HTR1E agonist,5HT1a antag,5HT1a ag,S1P3 ag,5HT1E antag
COC(=O)c1ccc(CSc2nc3ccccc3c(=O)n2-c2ccc(OC)c(OC)c2)o1,-28,0,13,5,0,31*
CCc1ccc(NC(=O)Cn2c(SC)nc3ccccc32)cc1,9,54*,13,-2,-1,-6
CN1C(=O)C(O)(CC(=O)c2cccc(-n3cccc3)c2)c2ccccc21 (centres undefined),.,0,4,-1,-1,-6
CCc1ccc(CCC(=O)Nc2sc3c(c2C#N)CCCC3)o1,.,0,61*,-3,20,53*
c1ccc(Cn2nnnc2C(c2cccs2)N2CCc3ccccc3C2)cc1 (centres undefined),40,-1,52*,0,-1,13
Cn1c(=O)c(NCCO)c2c3c(cccc31)C(=O)c1ccccc1-2,.,1,6,0,.,14
COCCOC(=O)C1=C(C)Nc2nc(C)nn2C1c1ccc(F)cc1 (centres undefined),5,1,-3,31*,-1,-1
CCn1cc(C(=O)NCc2ccc(C)o2)c2cc(OC)c(OC)cc2c1=O,-38,-1,10,1,0,29*
CN(C)c1ccc(C(=S)NCc2ccco2)cc1,.,0,8,-2,0,2
COc1ccccc1NC(=O)NCc1ccc2c(c1)OCO2,-15,2,6,-1,0,-4
Fc1ccccc1N1CCN(C(c2cccs2)c2nnnn2CCc2ccccc2)CC1 (centres undefined),40,-1,57*,-4,-1,20
O=C(Nc1nnc(C2CC2)o1)c1ccc(S(=O)(=O)N2CCCc3ccccc32)cc1,-4,0,0,-2,-1,1
COc1ccc(-n2nnnc2S(=O)(=O)CC(=O)N2CCCCC2)cc1,110,-1,92*,-1,-2,69*
O=c1/c(=C\c2cccnc2)sc2nc3ccccc3n12,-20,0,-18,-3,1,4
O=C(CSc1nnc(-c2cccs2)n1-c1ccccc1)Nc1ccccc1,-22,0,-1,3,0,16
COc1ccc(-c2cc(CCCC(=O)NCCc3ccc(OC)cc3OC)no2)cc1,18,12*,14,-1,0,6
COc1ccc(Oc2ccc(S(=O)(=O)N3CCCCC3)cc2S(=O)(=O)N2CCCCC2)cc1,.,0,-26,0,.,11
Cc1cc(-c2ccccc2)nc(N2CCC(C(=O)NC(C)C)CC2)n1,1,-1,-4,-1,-1,-3
COc1cccc(C(=O)OCn2nnc3ccccc3c2=O)c1OC,-17,0,14,0,-1,33*
O=C(c1cc2ccccc2o1)c1nc2c(n1O)CCCCC2,-20,-1,3,-2,-1,-3
Cn1nnnc1Sc1ncnc2scc(-c3ccc(F)cc3)c12,-4,0,34,0,-1,48*
CCCCNC(=O)CCn1nc(-c2ccccc2)ccc1=O,-5,0,-6,-2,1,-12
COc1ccc(-c2noc(CSc3nnc(CCc4ccccc4)n3-c3ccccc3)n2)cc1OC,3,0,43*,4,-1,7

# Assay outcomes from PubChem BioAssay.
